{"source": "ChEMBL document CHEMBL5678814", "about": "“Novel Mps1 Kinase Inhibitors with Potent Antitumor Activity” (Mol Cancer Ther, 2016)", "key": {"COLO 320DM": {"system": "COLO 320DM", "experiment": "Antiproliferative activity against human COLO 320DM cells assessed as cell growth inhibition incubated for 96 hrs by crystal violet staining"}, "OPM-2": {"system": "OPM-2", "experiment": "Antiproliferative activity against human OPM-2 cells assessed as cell growth inhibition incubated for 96 hrs by crystal violet staining", "conditions": "OPM-2, 96 h"}, "[1]": {"experiment": "Antiproliferative activity against human JMSU-1 cells assessed as cell growth inhibition incubated for 96 hrs by MTS assay", "assay_type": "functional, cell-based", "conditions": "JMSU-1, 96 h"}, "KM-H2": {"system": "KM-H2", "experiment": "Antiproliferative activity against human KM-H2 cells assessed as cell growth inhibition incubated for 96 hrs by MTS assay", "assay_type": "functional, cell-based", "conditions": "KM-H2, 96 h"}, "U2OS": {"system": "U2OS", "experiment": "Antiproliferative activity against human U2OS cells assessed as cell growth inhibition incubated for 96 hrs by MTS assay", "assay_type": "functional, cell-based"}, "[2]": {"experiment": "Antiproliferative activity against human HBL1 cells assessed as cell growth inhibition incubated for 96 hrs by MTS assay", "assay_type": "functional, cell-based", "conditions": "HBL1, 96 h"}, "Rh41": {"system": "Rh41", "experiment": "Antiproliferative activity against human Rh41 cells assessed as cell growth inhibition incubated for 96 hrs by MTS assay", "assay_type": "functional, cell-based", "conditions": "Rh41, 96 h"}, "A673": {"system": "A673", "experiment": "Antiproliferative activity against human A673 cells assessed as cell growth inhibition incubated for 96 hrs by MTS assay", "assay_type": "functional, cell-based", "conditions": "A673, 96 h"}, "NCI-H460": {"system": "NCI-H460", "experiment": "Antiproliferative activity against human NCI-H460 cells assessed as cell growth inhibition incubated for 96 hrs by crystal violet staining", "conditions": "NCI-H460, 96 h"}, "HCT-116 [3]": {"system": "HCT-116", "experiment": "Antiproliferative activity against human TP53 wildtype HCT-116 cells assessed as cell growth inhibition incubated for 96 hrs by crystal violet staining", "conditions": "HCT-116, 96 h"}, "[4]": {"experiment": "Tmax in female NMRI mouse plasma at 1 mg/kg, po measured after 24 hrs by LC/-MS/MS analysis"}, "HCT-116 [5]": {"system": "HCT-116", "experiment": "Antiproliferative activity against human HCT-116 cells assessed as cell growth inhibition incubated for 96 hrs by crystal violet staining", "conditions": "HCT-116, 96 h"}, "SAOS-2": {"system": "SAOS-2", "experiment": "Antiproliferative activity against human SAOS-2 cells assessed as cell growth inhibition incubated for 96 hrs by MTS assay", "assay_type": "functional, cell-based", "conditions": "SAOS-2, 96 h"}, "COLO-829": {"system": "COLO-829", "experiment": "Antiproliferative activity against human COLO-829 cells assessed as cell growth inhibition incubated for 96 hrs by crystal violet staining", "conditions": "COLO-829, 96 h"}, "RPMI-2650": {"system": "RPMI-2650", "experiment": "Antiproliferative activity against human RPMI-2650 cells assessed as cell growth inhibition incubated for 96 hrs by crystal violet staining", "conditions": "RPMI-2650, 96 h"}, "Caco-2": {"system": "Caco-2", "experiment": "Antiproliferative activity against human Caco-2 cells assessed as cell growth inhibition incubated for 96 hrs by crystal violet staining", "conditions": "Caco-2, 96 h"}, "RD": {"system": "RD", "experiment": "Antiproliferative activity against human RD cells assessed as cell growth inhibition incubated for 96 hrs by MTS assay", "assay_type": "functional, cell-based"}, "Malme-3M": {"system": "Malme-3M", "experiment": "Antiproliferative activity against human Malme-3M cells assessed as cell growth inhibition incubated for 96 hrs by crystal violet staining"}, "SK-N-AS": {"system": "SK-N-AS", "experiment": "Antiproliferative activity against human SK-N-AS cells assessed as cell growth inhibition incubated for 96 hrs by crystal violet staining"}, "A2780": {"system": "A2780", "experiment": "Antiproliferative activity against human A2780 cells assessed as cell growth inhibition incubated for 96 hrs by crystal violet staining", "conditions": "A2780, 96 h"}, "Granta-519": {"system": "Granta-519", "experiment": "Antiproliferative activity against human Granta-519 cells assessed as cell growth inhibition incubated for 96 hrs by MTS assay", "assay_type": "functional, cell-based", "conditions": "Granta-519, 96 h"}, "SK-OV-3": {"system": "SK-OV-3", "experiment": "Antiproliferative activity against human SK-OV-3 cells assessed as cell growth inhibition incubated for 96 hrs by crystal violet staining", "conditions": "SK-OV-3, 96 h"}, "[6]": {"experiment": "Half life in male CD1 mouse plasma at 0.5 mg/kg, iv measured after 24 hrs by LC/-MS/MS analysis", "assay_type": "ADME, organism-based", "how_it_was_run": "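Male CD1 mice received a single iv bolus of 0.5 mg/kg in 1% DMSO/99% plasma. Plasma was sampled at 2, 5, 15, 30 and 45 min and at 1, 2, 4, 6, 8 and 24 h, precipitated with ice-cold acetonitrile (1:5), and supernatants were run by LC/MS-MS. Parameters were estimated from plasma concentration data, with AUC by the log-linear trapezoidal rule.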"}, "MDA-MB-453": {"system": "MDA-MB-453", "experiment": "Antiproliferative activity against human MDA-MB-453 cells assessed as cell growth inhibition incubated for 96 hrs by crystal violet staining", "conditions": "MDA-MB-453, 96 h"}, "[7]": {"target": "Phosphatidylinositol 5-phosphate 4-kinase type-2 gamma (Homo sapiens, UniProt Q8TBX8)", "sequence (Q8TBX8 whole entry)": "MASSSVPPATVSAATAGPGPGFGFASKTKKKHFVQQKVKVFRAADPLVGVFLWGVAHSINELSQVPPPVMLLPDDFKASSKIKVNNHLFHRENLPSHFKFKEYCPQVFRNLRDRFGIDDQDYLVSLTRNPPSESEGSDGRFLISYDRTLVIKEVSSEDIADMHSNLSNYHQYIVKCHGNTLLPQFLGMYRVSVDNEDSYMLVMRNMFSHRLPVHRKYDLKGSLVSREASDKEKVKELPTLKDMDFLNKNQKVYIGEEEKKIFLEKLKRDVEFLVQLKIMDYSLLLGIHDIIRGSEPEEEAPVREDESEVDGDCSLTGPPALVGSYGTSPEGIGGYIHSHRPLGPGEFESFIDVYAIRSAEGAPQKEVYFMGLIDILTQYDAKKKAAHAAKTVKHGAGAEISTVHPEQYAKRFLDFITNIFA", "experiment": "Binding affinity to PIP5K2C (unknown origin) assessed as dissociation constant"}, "[8]": {"experiment": "Antiproliferative activity against human NCI-H2110 cells assessed as cell growth inhibition incubated for 96 hrs by crystal violet staining", "conditions": "NCI-H2110, 96 h"}, "[9]": {"experiment": "Antiproliferative activity against human HeLa-MaTu cells assessed as cell growth inhibition incubated for 96 hrs by crystal violet staining"}, "NCI-H2228": {"system": "NCI-H2228", "experiment": "Antiproliferative activity against human NCI-H2228 cells assessed as cell growth inhibition incubated for 96 hrs by crystal violet staining", "conditions": "NCI-H2228, 96 h"}, "KU-19-19": {"system": "KU-19-19", "experiment": "Antiproliferative activity against human KU-19-19 cells assessed as cell growth inhibition incubated for 96 hrs by MTS assay", "assay_type": "functional, cell-based", "conditions": "KU-19-19, 96 h"}, "RT-112": {"system": "RT-112", "experiment": "Antiproliferative activity against human RT-112 cells assessed as cell growth inhibition incubated for 96 hrs by MTS assay", "assay_type": "functional, cell-based", "conditions": "RT-112, 96 h"}, "A-375": {"system": "A-375", "experiment": "Antiproliferative activity against human A-375 cells assessed as cell growth inhibition incubated for 96 hrs by crystal violet staining", "conditions": "A-375, 96 h"}, "[10]": {"experiment": "Clearance in male Wistar rat blood at 0.5 mg/kg, iv measured after 24 hrs by LC/-MS/MS analysis", "assay_type": "ADME, organism-based"}, "[11]": {"experiment": "Toxicity in human A2780cis cells xenografted female athymic NMRI mouse model assessed as change in body weight at 2.5 mg/kg, po administered twice daily intermittent for 2 days on/5 days off", "assay_type": "organism-based", "conditions": "in vivo, 168 h, time 7 day", "how_it_was_run": "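A2780cis cells (2×10^6 in 100% Matrigel) implanted s.c. in athymic mice. Treatment started at ~30 mm2. Oral dosing twice daily, 2 days on/5 days off, with PEG 400/ethanol/Solutol vehicle controls. Dose based on individual body weight. Body weight monitored two to three times weekly as toxicity measure; >20% loss deemed toxic.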"}}, "data": [{"smiles": "COc1cc(S(C)(=O)=O)ccc1Nc1nc2ccc(-c3ccc(NC(=O)[C@H](C)c4ccc(F)cc4)cc3)cn2n1", "note": "[BAY-1161909]", "values": [{"measurement": "IC50", "setting": "COLO 320DM", "value": 110, "unit": "nM"}, {"measurement": "IC50", "setting": "OPM-2", "value": 130, "unit": "nM"}, {"measurement": "IC50", "setting": "[1]", "value": 89, "unit": "nM"}, {"measurement": "IC50", "setting": "KM-H2", "value": 220, "unit": "nM"}, {"measurement": "IC50", "setting": "U2OS", "value": 550, "unit": "nM"}, {"measurement": "IC50", "setting": "[2]", "value": 110, "unit": "nM"}, {"measurement": "IC50", "setting": "Rh41", "value": 150, "unit": "nM"}, {"measurement": "IC50", "setting": "A673", "value": 93, "unit": "nM"}, {"measurement": "IC50", "setting": "NCI-H460", "value": 110, "unit": "nM"}, {"measurement": "IC50", "setting": "HCT-116 [3]", "value": 42, "unit": "nM"}, {"measurement": "Tmax", "setting": "[4]", "value": 4, "unit": "h"}, {"measurement": "IC50", "setting": "HCT-116 [5]", "value": 56, "unit": "nM"}, {"measurement": "IC50", "setting": "SAOS-2", "value": 520, "unit": "nM"}, {"measurement": "IC50", "setting": "COLO-829", "value": 300, "unit": "nM"}, {"measurement": "IC50", "setting": "RPMI-2650", "value": 51, "unit": "nM"}, {"measurement": "IC50", "setting": "Caco-2", "value": 1800, "unit": "nM"}, {"measurement": "IC50", "setting": "RD", "value": 260, "unit": "nM"}, {"measurement": "IC50", "setting": "Malme-3M", "value": 200, "unit": "nM"}, {"measurement": "IC50", "setting": "SK-N-AS", "value": 97, "unit": "nM"}, {"measurement": "IC50", "setting": "A2780", "value": 69, "unit": "nM"}, {"measurement": "IC50", "setting": "Granta-519", "value": 240, "unit": "nM"}, {"measurement": "IC50", "setting": "SK-OV-3", "value": 3.7, "unit": "µM"}, {"measurement": "half-life", "setting": "[6]", "value": 294, "unit": "min"}, {"measurement": "IC50", "setting": "MDA-MB-453", "value": "> 3000", "unit": "nM"}, {"measurement": "Kd", "setting": "[7]", "value": 280, "unit": "nM"}, {"measurement": "IC50", "setting": "[8]", "value": 280, "unit": "nM"}, {"measurement": "IC50", "setting": "[9]", "value": 200, "unit": "nM"}, {"measurement": "IC50", "setting": "NCI-H2228", "value": "> 3000", "unit": "nM"}, {"measurement": "IC50", "setting": "KU-19-19", "value": 86, "unit": "nM"}, {"measurement": "IC50", "setting": "RT-112", "value": 83, "unit": "nM"}, {"measurement": "IC50", "setting": "A-375", "value": 100, "unit": "nM"}, {"measurement": "clearance", "setting": "[10]", "value": 3.17, "unit": "mL/min/kg"}, {"measurement": "Activity", "setting": "[11]", "value": "Non-Toxic"}]}]}
